Series [1] has as its system Huh-7. Put plainly: Cytotoxicity against human HuH7 cells infected with Hepatitis B virus subtype adw2 assessed as reduction in cell viability at >80 ug/ml after 3 days by MTS assay. The class given is cell-based. As to conditions: huh-7, 72 h. In short, it runs like this: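 HBV-expressing Huh7 cells were plated for 24 h, then exposed to serial dilutions (2.5–160 μg/mL) for 3 days. Viability was measured by MTS assay. Mean ± SD, n = 4, compared with untreated cells.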
In general terms: Tetrazolium assays rely on reduction of a dye to a coloured formazan, in cell work by metabolically active cells.

Series [2] deals with Hepatitis B virus subtype adw2. Description: Antiviral activity against Hepatitis B virus subtype adw2 infected in human HuH7 cells assessed as inhibition of viral DNA replication after 3 days by RT-PCR method. In kind it is functional, cell-based. The procedure, abridged:
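HBV-expressing Huh7 cells were dosed at 2.5, 5 or 10 μg/mL for 3 days. Viral DNA was isolated from virion particles in the conditioned medium and quantified by real-time PCR. Mean ± SD, n = 3, compared with untreated cells.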

Series [3] relates to Hepatitis B virus subtype adw2. Description: Antiviral activity against Hepatitis B virus subtype adw2 infected in human HuH7 cells assessed as reduction in precore/pregenomic RNA level at 2.5 to 10 ug/ml after 2 days by northern blot method. The class given is functional, cell-based. The procedure, abridged:
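After pHBV1.2 transfection of Huh7 cells for 2 days, cells were treated at 2.5, 5 or 10 μg/mL for 2 more days. Total RNA was Northern-blotted with an HBV whole-genome DNA probe. GAPDH served as loading control and β-gal marked transfection efficiency. Bands from three experiments were quantified by densitometry and normalized to GAPDH.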

A short description of series [4]: Antiviral activity against Hepatitis B virus subtype adw2 infected in human HuH7 cells assessed as reduction in HBx level at 10 ug/ml after 2 days by immunoblot method relative to control. The class given is functional. The procedure, abridged: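 Huh7 cells were transfected with pHBV1.2 (1.2-fold HBV adw2 genome) for 2 days, then exposed to 2.5, 5 or 10 μg/mL for another 2 days. Whole-cell protein was extracted with protease inhibitors. SHBs, HBcAg and HBx were detected by immunoblot, with α-tubulin for comparison.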

The subject of series [5] is Hepatitis B virus. Description: Decrease in HBV core promoter activity infected in human HuH7 cells cotransfected with pHBV1.2 at 10 ug/ml after 24 hrs by luciferase reporter gene assay. In kind it is cell-based. The procedure, abridged: (§1)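 Huh7 cells were seeded for 24 h, then cotransfected with pHBV1.2, pRLSV40 and a pGL4.17-based Core (nt 1636-1851), S (nt 3114-220), PreS (nt 2438-2855) or X (nt 1071-1357) promoter-luciferase construct for 24 h. Cells were then treated at 10 μg/mL for 24 h and lysates were assayed for luciferase. Mean ± SD, n = 3.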
A general note: A reporter such as luciferase makes a cellular process visible.

Series [6] has as its system Hepatitis B virus. Description: Decrease in HBV X promoter activity infected in human HuH7 cells cotransfected with pHBV1.2 at 10 ug/ml after 24 hrs by luciferase reporter gene assay. In kind it is cell-based. The procedure, abridged:
as §1

Series [7] is described as follows: Decrease in NF-kB (unknown origin) promoter activity expressed in human HuH7 cells cotransfected with pHBV1.2 at 10 ug/ml after 24 hrs by luciferase reporter gene assay. The class given is cell-based. The procedure, abridged:
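Huh7 cells were seeded for 24 h, then cotransfected with pHBV1.2, pRLSV40 and pAP1-Luc or pNF-κB-Luc responsive-element reporter for 24 h. Cells were treated at 10 μg/mL for 24 h and lysates were assayed for luciferase. Mean ± SD, n = 3, compared with untreated cells.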

For series [8], the system named is Huh-7. Put plainly: Decrease in NF-kB p65 protein expression in human HuH7 cells transfected with pHBV1.2 at 5 ug/ml after 2 days by immunoblot method relative to control. The class given is functional. In short, it runs like this:
(§2)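 Huh7 cells were transfected with pHBV1.2 for 2 days, then treated at 2.5, 5 or 10 μg/mL for another 2 days. Whole-cell protein was extracted with protease inhibitors. NF-κB p65/p50, phospho-p65, IKKα/β and IκBα/phospho-IκBα were detected by immunoblot. Blots are representative of three experiments.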
(In western blotting, separated proteins are transferred to a membrane and probed.)

Series [9] deals with Huh-7. Description: Decrease in IKKbeta protein expression in human HuH7 cells transfected with pHBV1.2 at 5 ug/ml after 2 days by immunoblot method relative to control. In kind it is functional. The procedure, abridged: as §2
The test system of series [10] is Huh-7. Put plainly: Decrease in IKKbeta protein expression in human HuH7 cells transfected with pHBV1.2 at 10 ug/ml after 2 days by immunoblot method relative to control. In kind it is functional. The procedure, abridged: as §2
For series [11], the target named is Transcription factor p65 (Homo sapiens) (UniProt Q04206). Description: Decrease in NF-kB p65 phosphorylation in human HuH7 cells transfected with pHBV1.2 at 5 ug/ml after 2 days by immunoblot method relative to control. The class given is cell-based. The procedure, abridged: as §2
The target in series [12] is T1, NF-kappa-B inhibitor alpha (Homo sapiens) (UniProt P25963).
T1 sequence (whole entry): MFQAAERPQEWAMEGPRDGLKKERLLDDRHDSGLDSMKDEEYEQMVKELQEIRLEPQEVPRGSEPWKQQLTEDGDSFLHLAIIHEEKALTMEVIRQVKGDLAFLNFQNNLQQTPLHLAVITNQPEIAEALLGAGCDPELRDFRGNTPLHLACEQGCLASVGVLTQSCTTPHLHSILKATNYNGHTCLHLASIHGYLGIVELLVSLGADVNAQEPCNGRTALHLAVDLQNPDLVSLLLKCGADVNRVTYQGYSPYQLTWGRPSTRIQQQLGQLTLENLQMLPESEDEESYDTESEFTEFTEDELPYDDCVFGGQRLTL
Put plainly: Decrease in IKBalpha phosphorylation in human HuH7 cells transfected with pHBV1.2 at 10 ug/ml after 2 days by immunoblot method relative to control. In kind it is cell-based. The procedure, abridged:
as §2

Series [13] has as its system Huh-7. Description: Decrease in IKBalpha protein expression in human HuH7 cells transfected with pHBV1.2 at 2.5 ug/ml after 2 days by immunoblot method relative to control. In kind it is functional. The procedure, abridged:
as §2

Series [14] deals with Huh-7. Put plainly: Decrease in IKBalpha protein expression in human HuH7 cells transfected with pHBV1.2 at 10 ug/ml after 2 days by immunoblot method relative to control. The class given is functional. In short, it runs like this: as §2
The nature of series [15]: Antiviral activity against Hepatitis B virus in human HepG2.2.15 cells assessed as inhibition of HBsAg secretion by EIA.
Series [16] deals with Mitogen-activated protein kinase; ERK1/ERK2 (Homo sapiens) (UniProt P27361+P28482). Put plainly: Decrease in ERK1/2 phosphorylation in human HuH7 cells transfected with pHBV1.2 at 2.5 to 10 ug/ml after 2 days by immunoblot method.
The subject of series [17] is Huh-7. Put plainly: Effect on p38 MAPK protein expression in human HuH7 cells transfected with pHBV1.2 at 2.5 ug/ml after 2 days by immunoblot method relative to control.
For series [18], the system named is Huh-7. Description: Decrease in p38 MAPK protein expression in human HuH7 cells transfected with pHBV1.2 at 5 ug/ml after 2 days by immunoblot method relative to control.
Series [19] in a line: Selectivity index, ratio of TC50 for human HepG2.2.15 cells to IC50 for Hepatitis B virus subtype adw2 infected in human HuH7 cells assessed as inhibition of HBsAg secretion.
Series [20] is described as follows: Selectivity index, ratio of TC50 for human HepG2.2.15 cells to IC50 for Hepatitis B virus subtype adw2 infected in human HepG2.2.15 cells assessed as inhibition of HBeAg secretion.

As a reminder, the pIC50 is the IC50 on a negative log10 scale, so that one unit is a factor of ten.

The structures appear in SMILES notation. pIC50: −log10 of the molar value. Activity calls are given as the source filed them. The calls are words filed in the database; no cut-off is given here.

Sequence of Transcription factor p65 (Homo sapiens) (Q04206 whole entry): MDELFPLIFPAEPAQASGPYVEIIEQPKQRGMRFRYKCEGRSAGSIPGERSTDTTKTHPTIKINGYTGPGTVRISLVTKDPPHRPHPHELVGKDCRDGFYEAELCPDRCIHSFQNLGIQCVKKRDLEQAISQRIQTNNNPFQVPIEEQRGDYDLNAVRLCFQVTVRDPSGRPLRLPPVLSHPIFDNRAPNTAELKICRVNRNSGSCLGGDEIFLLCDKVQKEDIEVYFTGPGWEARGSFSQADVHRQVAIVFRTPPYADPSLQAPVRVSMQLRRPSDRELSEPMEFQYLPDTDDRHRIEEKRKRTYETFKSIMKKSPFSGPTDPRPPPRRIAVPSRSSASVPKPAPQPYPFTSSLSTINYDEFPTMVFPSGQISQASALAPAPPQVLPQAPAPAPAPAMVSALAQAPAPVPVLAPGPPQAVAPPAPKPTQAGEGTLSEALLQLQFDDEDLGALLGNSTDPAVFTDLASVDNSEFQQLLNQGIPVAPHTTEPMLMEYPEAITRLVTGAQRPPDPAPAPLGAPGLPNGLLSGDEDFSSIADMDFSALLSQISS
Sequence of Mitogen-activated protein kinase; ERK1/ERK2 (Homo sapiens) (P27361 whole entry, looked up): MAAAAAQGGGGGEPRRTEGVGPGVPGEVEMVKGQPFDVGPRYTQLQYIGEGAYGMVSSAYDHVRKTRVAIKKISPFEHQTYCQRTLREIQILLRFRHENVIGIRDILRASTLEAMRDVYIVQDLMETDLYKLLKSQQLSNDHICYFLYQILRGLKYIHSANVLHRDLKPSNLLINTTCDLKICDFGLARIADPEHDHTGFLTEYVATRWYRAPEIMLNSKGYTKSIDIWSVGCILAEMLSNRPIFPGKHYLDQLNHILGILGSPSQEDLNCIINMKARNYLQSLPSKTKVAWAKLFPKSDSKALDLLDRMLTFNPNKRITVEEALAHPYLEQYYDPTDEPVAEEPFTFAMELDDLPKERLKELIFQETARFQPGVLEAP
Sequence of Mitogen-activated protein kinase; ERK1/ERK2 (Homo sapiens) (P28482 whole entry, looked up): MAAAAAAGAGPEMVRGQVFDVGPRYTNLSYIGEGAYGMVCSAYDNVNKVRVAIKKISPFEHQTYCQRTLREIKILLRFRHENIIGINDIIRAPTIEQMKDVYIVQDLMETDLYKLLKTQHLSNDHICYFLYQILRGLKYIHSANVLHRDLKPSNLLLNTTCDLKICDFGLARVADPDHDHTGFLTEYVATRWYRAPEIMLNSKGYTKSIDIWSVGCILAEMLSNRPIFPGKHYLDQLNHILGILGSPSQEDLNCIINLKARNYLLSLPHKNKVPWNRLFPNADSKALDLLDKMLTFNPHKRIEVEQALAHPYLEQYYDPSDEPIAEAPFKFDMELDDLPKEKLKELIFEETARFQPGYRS

As to `C=C1C[C@@]23CC[C@H]4[C@@](C)(CCC[C@@]4(C)NC(=O)NCCCC)[C@@H]2CC[C@]1(O)C3`, in series [1], the Activity entry was “Toxic”. The inhibition result in series [2] is “Dose-dependent effect”. In addition, the outcome in series [3], in [5], in series [6], in series [7] and in series [16] was Active. The “fold change (FC)” value in series [4] is 0.15; in series [8], 0.88; in series [9] it was 0.97; in series [10], 0.33; in [11] it was 0.88; in series [12], 0.25. Besides, the “fold change (FC)” value is recorded as 0.97 in series [13], 0.25 in [14], 1.01 in [17] and 0.98 in series [18]. In series [15], the pIC50 is 4.63. In addition, the figures for the selectivity ratio in [19] and in series [20] were 41.4 and 47.7, respectively.

Source of the values: ChEMBL document CHEMBL3997773, “Synthesis of C-4-Substituted Steviol Derivatives and Their Inhibitory Effects against Hepatitis B Virus” (J Nat Prod, 2016).
